Assays:
Thymidylate synthase = Thymidylate synthase (Mus musculus, UniProt P07607); assay: Inhibition of Thymidylate Synthase(TS) from mouse L1210 cells; format: cell-based; conditions: read-out: Ki app
WIL2 = assay: Compound was tested for inhibition of human W1L2 cell growth.; format: functional, cell-based
Mus musculus [1] = species: Mus musculus; assay: Compound was tested for inhibition of L1210 cell growth in mouse.; format: functional, organism-based
Mus musculus [2] = species: Mus musculus; assay: Compound was tested for inhibition of L1210:1565 cell growth in mouse.; format: functional, organism-based
Outline: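 Growth inhibition measured in L1210:1565, a mouse L1210 mutant line with an impaired reduced folate/MTX transport carrier. The line was selected for resistance to CI-920, an RFC-transported agent, and is cross-resistant to MTX. Result expressed as IC50.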

Mus musculus [3] = species: Mus musculus; assay: Compound was tested for inhibition of L1210:R D1694 cell growth in mouse.; format: functional, organism-based; conditions: L1210 (RD1694)

Chain of Thymidylate synthase (P07607 whole entry): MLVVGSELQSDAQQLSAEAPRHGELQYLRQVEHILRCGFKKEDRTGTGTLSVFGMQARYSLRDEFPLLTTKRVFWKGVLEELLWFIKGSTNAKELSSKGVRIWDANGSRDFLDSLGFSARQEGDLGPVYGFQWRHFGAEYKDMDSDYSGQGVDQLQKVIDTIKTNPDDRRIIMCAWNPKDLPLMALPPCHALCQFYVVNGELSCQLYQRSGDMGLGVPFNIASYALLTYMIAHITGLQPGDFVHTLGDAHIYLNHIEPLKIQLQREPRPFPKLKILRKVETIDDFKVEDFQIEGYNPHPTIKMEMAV

Ki (Thymidylate synthase): 42 nM
Structure (SMILES): C#CCN(Cc1ccc2nc(C)nc(O)c2c1)c1ccc(C(=O)N[C@@H](CCC(=O)NC(C)(C)C(=O)O)C(=O)O)cc1
IC50 (WIL2): 310 nM | IC50 (Mus musculus [1]): 2500 nM | IC50 (Mus musculus [2]): 70 µM | IC50 (Mus musculus [3]): 7.1 µM
